Results collected from several papers.
Lines come from different studies, so protocols differ.
CDK4: Cyclin-dependent kinase 4 (CDK4, Homo sapiens, UniProt P11802)
CDK4 with cyclin D3: Cyclin-dependent kinase 4, with cyclin D3 (CDK4, Homo sapiens, UniProt P11802)
CDK4 with cyclin D1: Cyclin-dependent kinase 4, with cyclin D1 (CDK4, Homo sapiens, UniProt P11802)

Structure (SMILES) | target | effect on | mode | technique | tested at | quantity | result
O=C(c1ccc(Br)cc1)[C@H]1Cc2c(cc([N+](=O)[O-])cc2[N+](=O)[O-])[C@@H](O)[C@@]12C(=O)Nc1ccccc12 | CDK4 | cell-free assay | inhibitor | TR-FRET | 1 µM | inhibition | 29.5%
COc1ccnn2ncc(-c3ccnc(N(C)C)n3)c12 | CDK4 with cyclin D3 | binding |  |  | 1 µM | remaining binding | 69%
O=C(c1ccc(Cl)c(Cl)c1)[C@H]1Cc2c(cc([N+](=O)[O-])cc2[N+](=O)[O-])[C@H](O)[C@]12C(=O)Nc1ccccc12 | CDK4 | cell-free assay | inhibitor | TR-FRET | 1 µM | inhibition | 18.5%
Cc1cnc(NC2CCOCC2)nc1-n1cnc(C(=O)NC(CN)c2cc(F)cc(Cl)c2)c1 (centres unmarked) | CDK4 with cyclin D3 | enzyme activity | inhibitor | radiometric | 1 µM | remaining activity | 6%
O=C(NCc1ncc(C(F)(F)F)cc1Cl)c1ccc2c(c1)C1(CCS(=O)(=O)CC1)[C@H](C1CC1)N2S(=O)(=O)c1ccc(F)cc1 | CDK4 with cyclin D3 | cell-free assay |  | competition with immobilised ligand | 1 µM | remaining binding | 88%
CN(c1nccc(-c2cnn3ncccc23)n1)C1CC1 | CDK4 with cyclin D1 | binding |  |  | 1 µM | remaining binding | 100%
Oc1cccc(-c2nc(N3CCOCC3)c3oc4ncccc4c3n2)c1 | CDK4 with cyclin D3 | cell-free assay |  |  | 0.5 µM | remaining signal | 92.5%
COc1cc(-c2cn(C3CCc4c(F)cccc4N(CC(F)(F)F)C3=O)nn2)ccc1-n1cnc(C)c1 (centres unmarked) | CDK4 with cyclin D3 | cell-free assay |  | competition with immobilised ligand | 1 µM | remaining binding | 100%
CC(C)(C)c1nc2c(s1)c1nc(N)ncc1c1ccc(NS(=O)(=O)c3c(F)cccc3F)c(F)c12 | CDK4 with cyclin D1 | enzyme activity | inhibitor | radiometric | 1 µM | remaining activity | 88%
CCC(=N\O)/C(C)=C/c1ccc(F)cc1 | CDK4 with cyclin D3 | cell-free assay |  | competition with immobilised ligand | 1 µM | remaining binding | 74%
CC1CCCN1c1nccc(-c2cnn3ncccc23)n1 (centres unmarked) | CDK4 | binding |  |  | 1 µM | remaining binding | 100%
COc1ccc(C(=O)[C@H]2Cc3c(cc([N+](=O)[O-])cc3[N+](=O)[O-])[C@@H](O)[C@@]23C(=O)Nc2ccccc23)cc1 | CDK4 | cell-free assay | inhibitor | TR-FRET | 1 µM | inhibition | 39.3%
N#CCCc1ccc2c(c1)-c1[nH]c3ccc([N+](=O)[O-])cc3c1CC(=O)N2 | CDK4 with cyclin D1 | cell-free assay |  |  | 0.5 µM | remaining signal | 11.8%
Cc1cc(NC(=O)c2cccc3cc(-c4cccc5[nH]nc(N)c45)ccc23)ccc1F | CDK4 with cyclin D3 | enzyme activity | inhibitor |  | 0.1 µM | activity vs control | 89%
O=C(c1ccccc1F)[C@H]1Cc2c(cc([N+](=O)[O-])cc2[N+](=O)[O-])[C@H](O)[C@]12C(=O)Nc1ccccc12 | CDK4 | cell-free assay | inhibitor | TR-FRET | 1 µM | inhibition | 29.3%
CN1CC(Oc2cnc(C#N)cc2-c2ccn3nc(NC(=O)C4CC4)cc3c2)C1 | CDK4 with cyclin D3 | enzyme activity | inhibitor |  | 1 µM | inhibition | -9%
O=C(c1ccccc1)[C@H]1Cc2c(cc([N+](=O)[O-])cc2[N+](=O)[O-])[C@H](O)[C@]12C(=O)Nc1ccccc12 | CDK4 | cell-free assay | inhibitor | TR-FRET | 1 µM | inhibition | 30.8%
C[C@H]1CCN(c2nccc(-c3cnn4ncccc34)n2)C1 | CDK4 with cyclin D3 | binding |  |  | 1 µM | remaining binding | 62%
COc1ccc(OC)c2c(=S)c3ccccc3[nH]c12 | CDK4 with cyclin D1 | cell-free assay |  |  | 0.5 µM | remaining signal | 93.5%

Structure (SMILES) | target | effect on | mode | technique | tested at | quantity | result
CC(=O)N1CCC(c2ccc(C(=O)NC(=N)N)cc2C(F)(F)F)CC1 | CDK4 | cell-free assay |  | competition with immobilised ligand | 1 µM | remaining binding | 100%
CN(CCCC(F)(F)F)c1nccc(-c2cnn3ncccc23)n1 | CDK4 with cyclin D3 | binding |  |  | 1 µM | remaining binding | 100%
CC(C)(O)[C@H]1CC[C@H](Nc2ccc3ncc(-c4cccc(C(F)(F)F)c4)n3n2)CC1 | CDK4 with cyclin D1 | enzyme activity | inhibitor |  | 1 µM | remaining activity | 90.5%
O=C(Nc1cnn(-c2csc(C(=O)NC3COC3)c2)c1)Nc1c(F)cccc1Cl | CDK4 with cyclin D1 | enzyme activity | inhibitor |  | 5 µM | remaining activity | 90.3%
C[C@@H]1CCN(C(=O)CC#N)C[C@@H]1N(C)c1ncnc2[nH]ccc12 | CDK4 with cyclin D3 | cell-free assay | inhibitor |  | 0.5 µM | remaining signal | 99.9%
F[C@@H]1CCN(c2nccc(-c3cnn4ncccc34)n2)C1 | CDK4 | binding |  |  | 1 µM | remaining binding | 100%
CS(=O)(=O)c1cc(C2(NC(=O)c3cncc4c3cnn4-c3ccc(F)cc3)CC2)ccn1 | CDK4 with cyclin D3 | cell-free assay |  | competition with immobilised ligand | 1 µM | remaining binding | 100%
COc1cc2c(cc1OC)-c1[nH]nc(Nc3cccc(F)c3)c1C2 | CDK4 with cyclin D3 | cell-free assay |  |  | 0.5 µM | remaining signal | 95.4%
CC1=C(C#N)C(c2ccc3c(c2)c(NC(=O)c2ccccc2C)nn3C)C(C#N)=C(C)N1 | CDK4 with cyclin D3 | cell-free assay |  | competition with immobilised ligand | 1 µM | remaining binding | 79%
CCN(CC)CCNC(=O)c1c(C)[nH]c(/C=C2\C(=O)Nc3ccc(F)cc32)c1C | CDK4 with cyclin D1 | cell-free assay |  |  | 0.5 µM | remaining signal | 81%
O=C(Nc1cnn(-c2csc(C(=O)NC3COC3)c2)c1)Nc1ccccc1Cl | CDK4 with cyclin D3 | enzyme activity | inhibitor |  | 5 µM | remaining activity | 98.2%
Nc1ncnc2occ(-c3ccc(NC(=O)Nc4cc(C(F)(F)F)ccc4F)cc3)c12 | CDK4 with cyclin D3 | cell-free assay | inhibitor |  | 20 µM | remaining signal | 51%
O=C1Nc2ccc(Cl)cc2C1=Cc1cc(Cl)c(O)c(Cl)c1 | CDK4 with cyclin D3 | cell-free assay |  |  | 0.5 µM | remaining signal | 94.8%
Cc1sc(C(=O)NC2COC2)cc1-n1cc(NC(=O)Nc2c(F)cccc2Cl)cn1 | CDK4 with cyclin D1 | enzyme activity | inhibitor |  | 10 µM | remaining activity | 78%
COc1cccc(CNC(=O)c2nc3scc(COCc4ccc(C(=O)O)cc4)c3c(=O)[nH]2)c1 | CDK4 with cyclin D3 | cell-free assay |  | competition with immobilised ligand | 1 µM | remaining binding | 91.1%
O=C(c1ccc(F)cc1)[C@H]1Cc2c(cc([N+](=O)[O-])cc2[N+](=O)[O-])[C@@H](O)[C@@]12C(=O)Nc1ccccc12 | CDK4 | cell-free assay | inhibitor | TR-FRET | 1 µM | inhibition | 48.2%
CO[C@@H](C)c1c(Nc2ccc([C@@H](N(C)C(=O)C3CCS(=O)(=O)CC3)C(F)(F)F)cc2)cnc2cc(Cl)nn12 | CDK4 with cyclin D1 | cell-free assay |  | competition with immobilised ligand | 1 µM | remaining binding | 100%
CN(C)c1nccc(-c2cnc3ncccn23)n1 | CDK4 | binding |  |  | 1 µM | remaining binding | 71%
O=C1NC(=O)c2cc(Nc3ccc(F)cc3)c(Nc3ccc(F)cc3)cc21 | CDK4 with cyclin D1 | cell-free assay |  |  | 0.5 µM | remaining signal | 101%
